Test results as given in the array DNA melting data of Ke et al. (doi:10.1101/2024.01.08.574731).

How the values were obtained:
[1] = melting temperature; fluorescence melt of hairpins on a sequencing array, two-state fit, raised by 9.35 °C to match UV melts; conditions: sodium 0.088 M
In short: (§1)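 Folding enthalpy and melting temperature were estimated with bootstrapped two-state fits and combined across four replicates by inverse-variance weighting, with fitted temperatures raised by 9.35 °C to match UV melts. The data were Cy3 fluorescence of library hairpins, with annealed Cy3 and quencher oligos, on a sequenced MiSeq flow cell in 50 mM Na-HEPES pH 8.0, 25 mM NaCl, imaged in 2.5 °C steps up to 60 °C and normalised to pre-quench Cy3 and control constructs.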

[2] = folding enthalpy; higher = less favourable; fluorescence melt of hairpins on a sequencing array, two-state fit; conditions: sodium 0.088 M
In short: as §1

| Sequence | Tm [1] | folding enthalpy [2] |
| --- | --- | --- |
| CATCTGAAAAGATG (((((....))))) | 44.5 °C | -25.1 kcal/mol |
| GGGTGTGGAAACACATCC ((.((((....)))).)) | 52.5 °C | -26.4 kcal/mol |
| GAGGTCGGAAACGGCTTC ((.(.((....)).).)) | 36.1 °C | -20.5 kcal/mol |
| GGGGCGGGAAACCGTCCC (((.(((....))).))) | 67.7 °C | -34.9 kcal/mol |
| GCCGACGAAAGTCGTGGC ((((((....)))..))) | 57 °C | -16.3 kcal/mol |
| GTGCTCGAAAGAGACCAC ((((((....)))..))) | 34.4 °C | -14.6 kcal/mol |
| GTTGGCGAAAGCCCAAC ((((((....))).))) | 50.7 °C | -16.3 kcal/mol |
| GCAACCGGAAACGGTCGC ((.((((....)))).)) | 52.8 °C | -29.8 kcal/mol |
| GTCTTCGAAAGAAGGAC ((((((....))).))) | 41.6 °C | -16.4 kcal/mol |
| GATCTTCCGTAAGATC ((((((....)))))) | 43.8 °C | -29.8 kcal/mol |
| GTCGGTCGAAAGACGAC (((.(((....)))))) | 55.1 °C | -29.2 kcal/mol |
| GTCCTCGAAAGAGAAGAC ((((((....)))..))) | 32.2 °C | -19.8 kcal/mol |
| GCATGGGGAAACCCGTGC (((.(((....))).))) | 58.7 °C | -47.5 kcal/mol |
| GCGTAGGAACGC ((((....)))) | 49.2 °C | -16.3 kcal/mol |
| GGCCCACGAAAGTGTGCC (((.(((....))).))) | 58.1 °C | -49.1 kcal/mol |
| GATCGTGCGACGATC ((((((...)))))) | 56.8 °C | -38.4 kcal/mol |
| GATCTGAGACCAGATC ((((((....)))))) | 44.5 °C | -32.9 kcal/mol |
| GCACTGCGAAAGCACCGC ((..(((....)))..)) | 29.5 °C | -9.03 kcal/mol |
| GATCTCTATCGAGATC ((((((....)))))) | 51.1 °C | -39.4 kcal/mol |
| GATCAAGACTTTGATC ((((((....)))))) | 51.7 °C | -35 kcal/mol |
| GTAGCCGAAAGGCCGTAC ((((((....)))..))) | 26.7 °C | -7.15 kcal/mol |
| GATCCTAACCAGGATC ((((((....)))))) | 52 °C | -32.3 kcal/mol |
| GGGAGTGGAAACATTCCC ((((.((....)).)))) | 48.2 °C | -33.5 kcal/mol |

| Sequence | Tm [1] | folding enthalpy [2] |
| --- | --- | --- |
| GCCGGGCGAAAGCTGGGC (((..((....))..))) | 61.2 °C | -26.3 kcal/mol |
| GATCACGTAAGTGATC ((((((....)))))) | 69.3 °C | -30.8 kcal/mol |
| GTCGTGGGAAACTGCGAC ((((..(....)..)))) | 46.9 °C | -18.5 kcal/mol |
| CGGGCGGAAACGCCGCCG ((((((....)))..))) | 47.8 °C | -10.2 kcal/mol |
| GTGCGACCGAAAGGTCAC (((..(((....)))))) | 60 °C | -13.1 kcal/mol |
| GGTACGACGAAAGTCACC (((..(((....)))))) | 32.9 °C | -13.4 kcal/mol |
| GAGTACGGAAACGCACTC ((((.((....)).)))) | 45.3 °C | -31.6 kcal/mol |
| GATCCAGCACTGGATC ((((((....)))))) | 56 °C | -37.6 kcal/mol |
| GTCAGCGAAAGCTATGAC ((((((....)))..))) | 44.2 °C | -20.6 kcal/mol |
| GATCCGAAGACGGATC ((((((....)))))) | 54.7 °C | -37 kcal/mol |
| GATCCCTGGAGGGATC ((((((....)))))) | 59.4 °C | -34.4 kcal/mol |
| GCACTGCGAAAGCCGAGC ((.(.((....)).).)) | 38.8 °C | -20.2 kcal/mol |
| CGCCTACGGAAACGTGCG (((..(((....)))))) | 39.4 °C | -23.2 kcal/mol |
| GCACTCCGAAAGGATGC (((.(((....)))))) | 51.7 °C | -29.4 kcal/mol |
| GTAAGAGGAAACCCTTAC (((((.(....).))))) | 31.4 °C | -19.6 kcal/mol |
| GCGAAAGGAAACTTTCAC (.(((((....))))).) | 32.6 °C | -19.1 kcal/mol |
| GTGTACCGAAAGGTCAC (((.(((....)))))) | 53 °C | -30.5 kcal/mol |
| GCCCCGCGAAAGCACGGC (((..((....))..))) | 41.6 °C | -18.3 kcal/mol |
| GTACTCGGAAACAAGTAC (((((.(....).))))) | 32.5 °C | -23.4 kcal/mol |
| GATCTTTGCAAGATC ((((((...)))))) | 46.4 °C | -34.7 kcal/mol |
| GATGGCGAAAGCCTGATC ((((((....)))..))) | 33.6 °C | -11 kcal/mol |
| GGTCAGGGAAACCTGGTC (..((((....))))..) | 35.7 °C | -15.9 kcal/mol |
| GCGTGCGTACGC ((((....)))) | 64.8 °C | -13.7 kcal/mol |

| Sequence | Tm [1] | folding enthalpy [2] |
| --- | --- | --- |
| GCGAGGGGAAACCCTTGC ((.((((....)))).)) | 55.6 °C | -35.8 kcal/mol |
| GGGAACGAAAGTTAACCC ((((((....)))..))) | 35.1 °C | -19.8 kcal/mol |
| GCTGGCGAAAGCCGGAGC ((((((....)))..))) | 56.4 °C | -11.4 kcal/mol |
| GATCGTTGTAACGATC ((((((....)))))) | 58.4 °C | -48.8 kcal/mol |
| GCGCCCCGAAAGGGTCGC (((.(((....))).))) | 68 °C | -45.8 kcal/mol |
| GAATAGGGAAACCTATTC (((((((....))))))) | 50 °C | -42.1 kcal/mol |
| GTTTTGGGAAACTGAAAC ((((..(....)..)))) | 31.4 °C | -12.2 kcal/mol |
| GAGAGTCCGAAAGGACTC (((..(((....)))))) | 60.4 °C | -8.55 kcal/mol |
| GATCCTTGGAAGGATC ((((((....)))))) | 52.2 °C | -32.1 kcal/mol |
| GTAATCGAAAGATTTAC ((((((....))).))) | 33.3 °C | -14.7 kcal/mol |
| GCGGGGCGCCGC ((((....)))) | 66.1 °C | -14.7 kcal/mol |
| GCCGTTGGAAACAGTGGC (((..((....))..))) | 43.6 °C | -14.4 kcal/mol |
| GATCAATCCCTTGATC ((((((....)))))) | 46.7 °C | -41.6 kcal/mol |
| GATCCGGTCTCGGATC ((((((....)))))) | 58.6 °C | -26.6 kcal/mol |
| GCCACATCGAAAGATGGC (((..(((....)))))) | 45.5 °C | -15.2 kcal/mol |
| GATCACCGTCGTGATC ((((((....)))))) | 55.2 °C | -39 kcal/mol |
| GCACAGACGAAAGTCTGC (((..(((....)))))) | 34.5 °C | -8.42 kcal/mol |
| GCCTAGCGAAAGCCGGGC (((..((....))..))) | 57.1 °C | -20.1 kcal/mol |
| GCAAGGGGAAACCCTCGC ((.((((....)))).)) | 45 °C | -23.4 kcal/mol |
| GGAGCCGAAAGGCGTCC ((((((....))).))) | 53.4 °C | -9.6 kcal/mol |
| GATCATCGAAATGATC ((((((....)))))) | 44.2 °C | -29 kcal/mol |
| GTATGACCGAAAGGTTAC (((..(((....)))))) | 30.5 °C | -10.3 kcal/mol |
| GTAGTGGGAAACCGCTAC ((((.((....)).)))) | 51.5 °C | -48.7 kcal/mol |

| Sequence | Tm [1] | folding enthalpy [2] |
| --- | --- | --- |
| GCTGAGCGAAAGCTTAGC (((.(((....))).))) | 57.4 °C | -50.4 kcal/mol |
| GCCCATTCGAAAGAAGGC (((..(((....)))))) | 33 °C | -15.8 kcal/mol |
| GAAAGTGGAAACGCTTTC (((((.(....).))))) | 44.2 °C | -27.6 kcal/mol |
| GGATACCGAAAGGTCTCC (((.(((....))).))) | 47.6 °C | -25.3 kcal/mol |
| GATCCCCAAAGGGATC ((((((....)))))) | 59.7 °C | -33.5 kcal/mol |
| GACTGACGAAAGTCTGTC (((.(((....))).))) | 54.9 °C | -36.7 kcal/mol |
| GATATCGAAAGATATC ((((((....)))))) | 53.6 °C | -41 kcal/mol |
| GATCGCCTTTGCGATC ((((((....)))))) | 67.8 °C | -38.6 kcal/mol |
| GGGGACGGAAACACCCCC ((((..(....)..)))) | 34.8 °C | -22.6 kcal/mol |
| GAATACGGAAACGTATCC (.(((((....))))).) | 35.1 °C | -15.8 kcal/mol |
| GCATGATCGAAAGATTGC (((..(((....)))))) | 32.6 °C | -19.9 kcal/mol |
| GATCATTAGCATGATC ((((((....)))))) | 44.2 °C | -32.6 kcal/mol |
| CGGATCGGAAACGAGCCG (((.(((....))).))) | 65.4 °C | -47.4 kcal/mol |
| GCCGCAGGAAACCGCGGC (((((.(....).))))) | 67.8 °C | -32.1 kcal/mol |
| GGGTCCGAAAGGAACCC ((((((....))).))) | 64.1 °C | -22.1 kcal/mol |
| GCGATGCGAAAGCACTGC ((..(((....)))..)) | 45.2 °C | -19.1 kcal/mol |
| GTCGTCGAAAGACCGGAC ((((((....)))..))) | 37.4 °C | -16.9 kcal/mol |
| GGTAATCGAAAGATAACC (((.(((....))).))) | 41.7 °C | -26.3 kcal/mol |
| GATCTACGAGTAGATC ((((((....)))))) | 52.3 °C | -37.8 kcal/mol |
| GATCCAAATGTGGATC ((((((....)))))) | 48.5 °C | -33.8 kcal/mol |
| GTGAGCGAAAGCTACCAC ((((((....)))..))) | 35.9 °C | -10.5 kcal/mol |
| GCGACAGGAAACTGTTGC ((.((((....)))).)) | 54.9 °C | -34.4 kcal/mol |
| GGTGGTGGAAACACCGTC (..((((....))))..) | 55.5 °C | -22.8 kcal/mol |
